Converted amounts (≈) assume the structure as drawn. Marks after values point to notes of the source that are not given here.
How the values were obtained:
[1] = test system: HT‐29 cells; experiment: Protein content; format: cell-based; conditions: Homo sapiens, HT-29, 72 h, read-out: HT‐29 IC50 SRB
Summary of the method: (§1)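 Seeded 2×10^4 cells per well for 24 h, then treated with or without test compound for three days, in triplicate. Fixed with 50% TCA for 1 h at 4 °C, washed and dried. Stained 30 min at 4 °C with 0.4% sulforhodamine B in 1% acetic acid, rinsed with 1% acetic acid. Dye redissolved in Tris buffer, absorbance read at 490 nm. Doxorubicin control; MTT and SRB data pooled, mean ± SD, n≥6.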

[2] = Water solubility, shake flask method in 0.1 M phosphate buffer pH 6.8; format: physicochemical; conditions: 37 °C, pH 6.8, aqueous buffer, thermodynamic from solid
Summary of the method: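 Excess solid added to 1 mL sodium phosphate buffer, pH 6.8. Two conditions: 90 min sonication at 37 °C, or 30 min sonication at 37 °C, 23 h shaking at 300 rpm, then 30 min sonication. Centrifuged 14000 rpm for 5 min, filtered (0.2 µm) at 37 °C and diluted in DMSO. Quantified by LC at maximum absorbance against standard curves; independent triplicates.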

[3] = test system: EA.hy926 cells; experiment: Mitochondria activity; format: cell-based; conditions: Homo sapiens, EA.hy 926, 72 h, read-out: EA.hy926 IC50 MTT
Summary of the method: (§2)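 Cells kept in DMEM+glutamax with 1% NEAA, 1% P/S and 10% FBS at 37 °C, 10% CO2. Seeded 2×10^4 per well for 24 h, then exposed 72 h to test compound at various concentrations in serum-free medium, in triplicate. MTT (5 mg/mL in PBS) added for 2 h, formazan dissolved in DMSO, read at 570 nm. IC50 from % survival; doxorubicin control; MTT and SRB data pooled, mean ± SD, n≥6.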

[4] = test system: EA.hy926 cells; experiment: Intracellular ROS; format: cell-based; conditions: Homo sapiens; for activity at 1 µM: EA.hy 926, read-out: Intracellular ROS, percentage compared to the untreated control cells (ROS/SRB), EA.hy926, 1 μM; for activity at 10 µM: EA.hy 926, read-out: Intracellular ROS, percentage compared to the untreated control cells (ROS/SRB), EA.hy926, 10 μM
Summary of the method: (§3)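 Cells grown in DMEM+glutamax with 1% NEAA, 1% P/S and 10% FBS at 37 °C, 10% CO2. Seeded at 2×10^4 cells/well for 24 h, then confluent cells were exposed to test compound at 1 or 10 µM in serum-free medium, with NAC as control. Cells were washed, loaded with DCFH-DA for 30 min, then kept 1 h in phenol red-free DMEM. Fluorescence read at ex 485/em 535 nm, normalised to same-well SRB protein (490 nm) and given as % of untreated cells. Mean ± SD, n≥3; two-tailed t-test with unequal variances.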

[5] = test system: HT‐29 cells; experiment: Intracellular ROS; format: cell-based; conditions: Homo sapiens; for activity at 1 µM: HT-29, read-out: Intracellular ROS, percentage compared to the untreated control cells (ROS/SRB), HT‐29, 1 μM; for activity at 10 µM: HT-29, read-out: Intracellular ROS, percentage compared to the untreated control cells (ROS/SRB), HT‐29, 10 μM
Summary of the method: as §3

[6] = test system: Caco‐2 cells; experiment: Protein content; format: cell-based; conditions: Homo sapiens, Caco-2, 72 h, read-out: Caco‐2 IC50 SRB
Summary of the method: as §1

[7] = Ferric reducing antioxidant power; conditions: chemical antioxidant capacity, n=3
Summary of the method: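 FRAP reagent made from acetate buffer, TPTZ in ethanol and FeCl3·6H2O in dilute HCl, mixed 10:1:1, with TPTZ and iron solutions fresh daily. Sample mixed with reagent 1:9, absorbance read at 593 nm after 4 min. Values expressed as Trolox equivalents by linear regression on a Trolox standard curve; α-tocopherol positive control.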

[8] = test system: HT‐29 cells; experiment: Mitochondria activity; format: cell-based; conditions: Homo sapiens, HT-29, 72 h, read-out: HT‐29 IC50 MTT
Summary of the method: as §2

[9] = test system: HepG2 cells; experiment: Protein content; format: cell-based; conditions: Homo sapiens, HepG2, 72 h, read-out: HepG2 IC50 SRB
Summary of the method: as §1

[10] = test system: Caco‐2 cells; experiment: Mitochondria activity; format: cell-based; conditions: Homo sapiens, Caco-2, 72 h, read-out: Caco‐2 IC50 MTT
Summary of the method: as §2

[11] = test system: HepG2 cells; experiment: Intracellular ROS; format: cell-based; conditions: Homo sapiens; for activity at 1 µM: HepG2, read-out: Intracellular ROS, percentage compared to the untreated control cells (ROS/SRB), HepG2, 1 μM; for activity at 10 µM: HepG2, read-out: Intracellular ROS, percentage compared to the untreated control cells (ROS/SRB), HepG2, 10 μM
Summary of the method: as §3

[12] = test system: HepG2 cells; experiment: Mitochondria activity; format: cell-based; conditions: Homo sapiens, HepG2, 72 h, read-out: HepG2 IC50 MTT
Summary of the method: as §2

[13] = test system: Caco‐2 cells; experiment: Intracellular ROS; format: cell-based, human; conditions: protein content normalization, mean±SD, n≥3
Summary of the method: as §3

[14] = test system: EA.hy926 cells; experiment: Protein content; format: cell-based; conditions: Homo sapiens, EA.hy 926, 72 h, read-out: EA.hy926 IC50 SRB
Summary of the method: as §1

[15] = DPPH radical‐scavenging activity assay; conditions: result in words
Summary of the method: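 DPPH diluted to 200 µM in MeOH and mixed with an equal volume of test compound in MeOH at various concentrations. Incubated 30 min in the dark at 30 °C, absorbance read at 515 nm. % inhibition corrected for sample absorbance without DPPH. EC50 from fit to the linear part of the curve. Trolox reference; at least three independent experiments.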

Structure (SMILES)	IC50 [1]	solubility at 90 min [2]	solubility at 24 h [2]	IC50 [3]	activity at 1 µM [4]	activity at 10 µM [4]	activity at 1 µM [5]	activity at 10 µM [5]	IC50 [6]	FRAP [7]	IC50 [8]	IC50 [9]	IC50 [10]	activity at 1 µM [11]	activity at 10 µM [11]	IC50 [12]	Intracellular ROS, percentage compared to the untreated control cells (ROS/SRB), Caco‐2, 1 μM [13]	Intracellular ROS, percentage compared to the untreated control cells (ROS/SRB), Caco‐2, 10 μM [13]	IC50 [14]	DPPH radical‐scavenging activity [15]
O=C(/C=C(/C=C/c1cccnc1)NCCO)/C=C/c1cccnc1 [5 e, (1E,4Z,6E)‐5‐(2‐Hydroxyethylamino)‐1,7‐di(pyridin‐3‐yl)hepta‐1,4,6‐trien‐3‐one]	> 75 µM	4350 ± 260 µM (≈ 1400 µg/mL)	4850 ± 140 µM (≈ 1560 µg/mL)	> 75 µM	102 ± 1.6%	115 ± 7.6%	93.9 ± 5.5%	110 ± 3.7%	> 75 µM	0.04 Trolox equiv per μM	> 75 µM	> 75 µM	> 75 µM	88.6 ± 15.2%	92.1 ± 5.1%	> 75 µM	111.4±8.9%	118.6±2.8^[c] %	> 75 µM	
CC(C)CNC(=C\C(=O)/C=C/c1cccnc1)/C=C/c1cccnc1 [5 a, (1E,4Z,6E)‐5‐Isobutylamino‐1,7‐di(pyridin‐3‐yl)hepta‐1,4,6‐trien‐3‐one]	30.9 ± 10.9 µM	168 ± 6 µM (≈ 56.2 µg/mL)	303 ± 16 µM (≈ 101 µg/mL)	33 ± 9.5 µM	88.7 ± 9.3%	93.4 ± 14.6%	103 ± 11.1%	84.1 ± 2.5%	31.6 ± 9 µM	0.03 Trolox equiv per μM	37.6 ± 1.8 µM	20.8 ± 1.5 µM	45.3 ± 10.5 µM	90.7 ± 13.7%	94 ± 4.6%	26.2 ± 0.3 µM	109.8±7.4%	114.7±3.1^[b] %	35.9 ± 7.2 µM	
O=C(/C=C(O)/C=C/c1cccnc1)/C=C/c1cccnc1 [compound 2, (1E,4Z,6E)‐5‐Hydroxy‐1,7‐di(pyridin‐3‐yl)hepta‐1,4,6‐trien‐3‐one]	6.1 ± 3.4 µM	12.4 ± 0.2 µM (≈ 3.45 µg/mL)	9.2 ± 0.1 µM (≈ 2.56 µg/mL)	7.9 ± 1.9 µM	112 ± 1.6%	116 ± 3.3%	94 ± 4%	127 ± 7.9%	7.3 ± 3.1 µM	0.03 Trolox equiv per μM	8.2 ± 0.8 µM	10 ± 1.6 µM	6.9 ± 2.5 µM	99 ± 4.6%	90.4 ± 11.9%	8.3 ± 0.7 µM	104.8±15.1%	142.7±11.9^[b] %	11.2 ± 2.8 µM	no activity
COc1cc(/C=C/C(=O)CC(=O)/C=C/c2ccc(O)c(OC)c2)ccc1O [curcumin, reference compound]	20.3 ± 1.1 µM	2.9 ± 0.3 µM (≈ 1.07 µg/mL)	2.6 µM (≈ 0.958 µg/mL)	20 ± 5.9 µM	99.9 ± 6.4%	104 ± 7.6%	92.8 ± 5.8%	90.2 ± 6.1%	33.1 ± 4.5 µM	1.11 Trolox equiv per μM	23.4 ± 5.1 µM	21.3 ± 4 µM	28 ± 6.4 µM	95.9 ± 13.8%	84.2 ± 8.1%	20.3 ± 4.1 µM	96.7±5.8%	95.8±2.5%	34.7 ± 10.5 µM	
O=C(/C=C(/C=C/c1cccnc1)NCCCO)/C=C/c1cccnc1 [5 f, (1E,4Z,6E)‐5‐(3‐Hydroxypropylamino)‐1,7‐di(pyridin‐3‐yl)hepta‐1,4,6‐trien‐3‐one]	> 75 µM	1470 ± 24 µM (≈ 494 µg/mL)	4270 ± 332 µM (≈ 1430 µg/mL)	> 75 µM	88.7 ± 1.6%	102 ± 1.6%	95.4 ± 1.7%	96 ± 12.7%	> 75 µM	0.04 Trolox equiv per μM	> 75 µM	> 75 µM	> 75 µM	84.8 ± 2.5%	74.4 ± 3.2%	> 75 µM	102.5±2.3%	115.4±8.5%	> 75 µM	

Reference: publication PMC5974556 (ChemistryOpen, 2018)
